According to ChEMBL document CHEMBL1131415, “Structure-activity relationships for antiplasmodial activity among 7-substituted 4-aminoquinolines” (J Med Chem, 1998):

Legend:
Assay type in all cases: functional, organism-based
Plasmodium falciparum [1] = assay: In vitro antiplasmodial activity against chloroquine-resistant Plasmodium falciparum Indochina I
In short: (§1)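 Cloned P. falciparum (chloroquine-susceptible Haiti-13524 or chloroquine-resistant Indochina I), synchronous early ring stage, 2% red cell suspension at 0.2% parasitemia. Exposed to varying AQ concentrations 48 h, then same concentrations plus 0.5 µCi 3H-hypoxanthine for additional 18 h. IC50 from linear regression of percent inhibition of 3H-hypoxanthine accumulation vs log concentration; triplicate determinations, chloroquine control.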

Plasmodium falciparum [2] = assay: In vitro antiplasmodial activity against chloroquine-sensitive Plasmodium falciparum Haiti 135; in short: as §1
Plasmodium falciparum [3] = assay: In vitro anti-plasmodial activity against chloroquine-resistant Plasmodium falciparum Indochina I; in short: as §1

CCN(CC)CCNc1ccnc2cc(C(F)(F)F)ccc12
IC50 (Plasmodium falciparum [1]): 0.041 µM
IC50 (Plasmodium falciparum [2]): 0.03 µM

CCN(CC)CCNc1ccnc2cc(Br)ccc12
IC50 (Plasmodium falciparum [1]): 0.007 µM
IC50 (Plasmodium falciparum [2]): 0.007 µM

CCN(CC)CCNc1ccnc2cc(F)ccc12
IC50 (Plasmodium falciparum [1]): 0.06 µM
IC50 (Plasmodium falciparum [2]): 0.035 µM

CCN(CC)CCNc1ccnc2cc(OC)ccc12
IC50 (Plasmodium falciparum [1]): 0.155 µM
IC50 (Plasmodium falciparum [2]): 0.048 µM

CCN(CC)CC(C)Nc1ccnc2cc(Cl)ccc12 (stereo not drawn)
IC50 (Plasmodium falciparum [1]): 0.01 µM
IC50 (Plasmodium falciparum [2]): 0.008 µM

CCN(CC)CCCCCCCCCCNc1ccnc2cc(OC)ccc12
IC50 (Plasmodium falciparum [2]): 0.01 µM
IC50 (Plasmodium falciparum [3]): 0.17 µM

CCN(CC)CCCCCCCCCCCCNc1ccnc2cc(I)ccc12
IC50 (Plasmodium falciparum [2]): 0.01 µM
IC50 (Plasmodium falciparum [3]): 0.02 µM

CCN(CC)CCCNc1ccnc2cc(Cl)ccc12
IC50 (Plasmodium falciparum [1]): 0.006 µM
IC50 (Plasmodium falciparum [2]): 0.005 µM

CCN(CC)CCCC(C)Nc1ccnc2cc(OC)ccc12 (stereo not drawn)
IC50 (Plasmodium falciparum [1]): 3 µM
IC50 (Plasmodium falciparum [2]): 0.055 µM

CCN(CC)CC(C)Nc1ccnc2cc(Br)ccc12 (stereo not drawn)
IC50 (Plasmodium falciparum [1]): 0.012 µM
IC50 (Plasmodium falciparum [2]): 0.011 µM

CCN(CC)CCCC(C)Nc1ccnc2cc(C(F)(F)F)ccc12 (stereo not drawn)
IC50 (Plasmodium falciparum [1]): 0.045 µM
IC50 (Plasmodium falciparum [2]): 0.016 µM

CCN(CC)CC(C)Nc1ccnc2cc(C(F)(F)F)ccc12 (stereo not drawn)
IC50 (Plasmodium falciparum [1]): 0.05 µM
IC50 (Plasmodium falciparum [2]): 0.05 µM

CCN(CC)CC(C)Nc1ccnc2cc(F)ccc12 (stereo not drawn)
IC50 (Plasmodium falciparum [1]): 0.06 µM
IC50 (Plasmodium falciparum [2]): 0.03 µM

CCN(CC)CCCCCCCCCCNc1ccnc2cc(Br)ccc12
IC50 (Plasmodium falciparum [2]): 0.006 µM
IC50 (Plasmodium falciparum [3]): 0.017 µM

CCN(CC)CCCNc1ccnc2cc(F)ccc12
IC50 (Plasmodium falciparum [1]): 0.12 µM
IC50 (Plasmodium falciparum [2]): 0.023 µM

CCN(CC)CCCCCCCCCCCCNc1ccnc2cc(OC)ccc12
IC50 (Plasmodium falciparum [2]): 0.017 µM
IC50 (Plasmodium falciparum [3]): 0.09 µM

CCN(CC)CCCCCCCCCCNc1ccnc2cc(Cl)ccc12
IC50 (Plasmodium falciparum [2]): 0.006 µM
IC50 (Plasmodium falciparum [3]): 0.013 µM

CCN(CC)CCCC(C)Nc1ccnc2cc(I)ccc12 (stereo not drawn)
IC50 (Plasmodium falciparum [1]): 0.035 µM
IC50 (Plasmodium falciparum [2]): 0.004 µM

CCN(CC)CC(C)Nc1ccnc2cc(I)ccc12 (stereo not drawn)
IC50 (Plasmodium falciparum [1]): 0.007 µM
IC50 (Plasmodium falciparum [2]): 0.007 µM

CCN(CC)CCCCCNc1ccnc2cc(Cl)ccc12
IC50 (Plasmodium falciparum [1]): 0.058 µM
IC50 (Plasmodium falciparum [2]): 0.006 µM

CCN(CC)CCCCCCCCCCNc1ccnc2cc(I)ccc12
IC50 (Plasmodium falciparum [2]): 0.006 µM
IC50 (Plasmodium falciparum [3]): 0.016 µM

CCN(CC)CCCNc1ccnc2cc(OC)ccc12
IC50 (Plasmodium falciparum [1]): 0.9 µM
IC50 (Plasmodium falciparum [2]): 0.15 µM

CCN(CC)CCCCCCCCCCCCNc1ccnc2cc(F)ccc12
IC50 (Plasmodium falciparum [2]): 0.008 µM
IC50 (Plasmodium falciparum [3]): 0.025 µM

CCN(CC)CCCCCCNc1ccnc2cc(Cl)ccc12
IC50 (Plasmodium falciparum [1]): 0.056 µM
IC50 (Plasmodium falciparum [2]): 0.005 µM

CCN(CC)CCCCCCCCCCCCNc1ccnc2cc(C(F)(F)F)ccc12
IC50 (Plasmodium falciparum [2]): 0.005 µM
IC50 (Plasmodium falciparum [3]): 0.025 µM

CCN(CC)CCCNc1ccnc2cc(C(F)(F)F)ccc12
IC50 (Plasmodium falciparum [1]): 0.018 µM
IC50 (Plasmodium falciparum [2]): 0.015 µM

CCN(CC)CCCNc1ccnc2cc(Br)ccc12
IC50 (Plasmodium falciparum [1]): 0.006 µM
IC50 (Plasmodium falciparum [2]): 0.004 µM

CCN(CC)CCNc1ccnc2cc(Cl)ccc12
IC50 (Plasmodium falciparum [1]): 0.005 µM
IC50 (Plasmodium falciparum [2]): 0.007 µM

CCN(CC)CCNc1ccnc2cc(I)ccc12
IC50 (Plasmodium falciparum [1]): 0.006 µM
IC50 (Plasmodium falciparum [2]): 0.006 µM

CCN(CC)CCCCCCCCCCNc1ccnc2cc(F)ccc12
IC50 (Plasmodium falciparum [2]): 0.007 µM
IC50 (Plasmodium falciparum [3]): 0.04 µM

CCN(CC)CCCCCCCCNc1ccnc2cc(Cl)ccc12
IC50 (Plasmodium falciparum [2]): 0.004 µM
IC50 (Plasmodium falciparum [3]): 0.041 µM

CCN(CC)CCCC(C)Nc1ccnc2cc(F)ccc12 (stereo not drawn)
IC50 (Plasmodium falciparum [1]): 0.5 µM
IC50 (Plasmodium falciparum [2]): 0.02 µM

CCN(CC)CCCCCCCCCCCCNc1ccnc2cc(Br)ccc12
IC50 (Plasmodium falciparum [2]): 0.008 µM
IC50 (Plasmodium falciparum [3]): 0.018 µM

CCN(CC)CCCC(C)Nc1ccnc2cc(Br)ccc12 (stereo not drawn)
IC50 (Plasmodium falciparum [1]): 0.09 µM
IC50 (Plasmodium falciparum [2]): 0.005 µM

CCN(CC)CCCNc1ccnc2cc(I)ccc12
IC50 (Plasmodium falciparum [1]): 0.004 µM
IC50 (Plasmodium falciparum [2]): 0.003 µM

CCN(CC)CCCCNc1ccnc2cc(Cl)ccc12
IC50 (Plasmodium falciparum [1]): 0.051 µM
IC50 (Plasmodium falciparum [2]): 0.005 µM

CCN(CC)CCCCCCCCCCNc1ccnc2cc(C(F)(F)F)ccc12
IC50 (Plasmodium falciparum [2]): 0.01 µM
IC50 (Plasmodium falciparum [3]): 0.02 µM

CCN(CC)CCCCCCCCCCCCNc1ccnc2cc(Cl)ccc12
IC50 (Plasmodium falciparum [2]): 0.013 µM
IC50 (Plasmodium falciparum [3]): 0.011 µM

CCN(CC)CC(C)Nc1ccnc2cc(OC)ccc12 (stereo not drawn)
IC50 (Plasmodium falciparum [1]): 0.18 µM
IC50 (Plasmodium falciparum [2]): 0.094 µM
